≈ marks a conversion by molar mass, not a printed value.
Key:
[1] = tested on: Mus musculus; experiment: In vivo effective dose evaluated against Plasmodium berghei N by peroral administration in mice (Mus musculus); assay type: functional; details: po
Procedure, shortened: (§1)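 P. berghei N infection in mice, with drug given subcutaneously or orally, per the Peters protocol. Parasitemia was read on day 4 and expressed as percent reduction at 10 mg/kg. ED50 and ED90 in mg/kg were derived from the same test.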

[2] = tested on: Mus musculus; experiment: In vivo effective dose was evaluated against Plasmodium berghei N by sub cutaneous administration in mice (Mus musculus); assay type: functional; procedure, shortened: as §1
[3] = tested on: Mus musculus; experiment: In vivo effective dose was evaluated against Plasmodium berghei N by peroral administration in mice (Mus musculus); assay type: functional; details: po; procedure, shortened: as §1
[4] = tested on: Mus musculus; experiment: In vivo effective dose evaluated against Plasmodium berghei N by subcutaneous administration in mice (Mus musculus); assay type: functional; details: sc; procedure, shortened: as §1
[5] = tested on: Mus musculus; experiment: Compound was evaluated for percentage reduction of parasitaemia at day 4 at a concentration of 10 mg/kg by peroral administration; assay type: functional; details: route oral; procedure, shortened: as §1
[6] = tested on: Mus musculus; experiment: Percentage reduction of parasitaemia at day 4 at a concentration of 10 mg/kg by subcutaneous administration; assay type: functional; procedure, shortened: as §1
[7] = tested on: Mus musculus; experiment: In vivo antimalarial activity against Plasmodium berghei NK173 in mice (Mus musculus) by intraperitoneal route at a concentration of 35.5 uM/kg at day 11; assay type: functional
Procedure, shortened: (§2)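 Female CD1 mice (18-20 g) were infected with P. berghei NK 173 at (1-5) × 10^6 parasitized red cells, following the Peters test. Groups held 5-10 mice. Drug was given intraperitoneally at 35.5 µmol·kg⁻¹. Survival was followed to 20 days postinfection.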

[8] = tested on: Mus musculus; experiment: In vivo antimalarial activity against Plasmodium berghei NK 173 in mice (Mus musculus) by intraperitoneal route at a concentration of 35.5 uM/kg at day 5; assay type: functional; procedure, shortened: as §2
[9] = tested on: Plasmodium falciparum; experiment: In vitro inhibitory concentration against chloroquine-resistant Plasmodium falciparum W2; assay type: functional, organism-based
Procedure, shortened: (§3)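 [3H]hypoxanthine uptake assay on chloroquine-resistant P. falciparum FcB1 (Colombia) and W2 (Indochina) in continuous human erythrocyte culture. Ring-stage synchronized parasites at 0.5% parasitemia and 1% final hematocrit received serially diluted drug, with methanol or DMSO at no more than 0.1% final. Plates ran 42 h at 37 °C in a candle jar, then freeze-thaw, harvest and scintillation counting. IC50 came from nonlinear regression of log dose-response, from at least three experiments.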

[10] = tested on: Mus musculus; experiment: In vivo antimalarial activity against Plasmodium berghei NK 173 in mice (Mus musculus) by intraperitoneal route at a concentration of 35.5 uM/kg at day 10; assay type: functional; procedure, shortened: as §2
[11] = tested on: Mus musculus; experiment: In vivo antimalarial activity against Plasmodium berghei NK173 in mice (Mus musculus) by intraperitoneal route at a concentration of 35.5 uM/kg at day 4; assay type: functional; procedure, shortened: as §2
[12] = tested on: Plasmodium falciparum; experiment: In vitro inhibitory concentration against chloroquine-resistant Plasmodium falciparum FcB1; assay type: functional, organism-based; procedure, shortened: as §3
[13] = tested on: Mus musculus; experiment: In vivo effective dose was evaluated against Plasmodium berghei N by subcutaneous administration in mice (Mus musculus); assay type: functional; details: sc; procedure, shortened: as §1
[14] = tested on: Mus musculus; experiment: In vivo antimalarial activity against Plasmodium berghei NK 173 in mice (Mus musculus) by intraperitoneal route at a concentration of 35.5 uM/kg at day 12; assay type: functional; procedure, shortened: as §2
[15] = Plasma clearance following 10 mg/kg intravenous or 50 mg/kg oral dosing in rats; assay type: ADME, organism-based; details: rat, read-out: Activity
Procedure, shortened: (§4)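 Male Sprague-Dawley rats (280-320 g) were cannulated the day before, then fasted with free access to water, n = 2 per route. The iv dose was nominally 10 mg/kg, about 3 mg/mL in 10% ethanol/15 mM citrate-buffered 0.1 M Captisol, pH 3, infused over 5 min. The oral dose was nominally 50 mg/kg, given by gavage as a suspension in 0.5% HPMC, 0.5% benzyl alcohol and 0.4% Tween 80 in 0.9% NaCl. Carotid blood was sampled over 8 h, and plasma was quantified by HPLC/MS.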

[16] = Volume of distribution following 10 mg/kg intravenous or 50 mg/kg oral dosing in rats was determined; assay type: ADME, organism-based; details: rat, in vivo; read-out: Activity; procedure, shortened: as §4
[17] = Log D value between octanol and PBS at pH7.4; assay type: physicochemical; details: pH 7.4
[18] = Oral bioavailability in rat (dose 10 mg/kg i.v. and 50 mg/kg p.o.); assay type: ADME, organism-based; details: in vivo; procedure, shortened: as §4
[19] = Partition coefficient between octanol and water (logP); assay type: physicochemical
[20] = pKa value was determined; assay type: physicochemical
[21] = Solubility in iv formulation was determined after incubation at 25 degree C
[22] = Solubility in oral formulation was determined after incubation at 25 degree C; assay type: physicochemical
[23] = Solubility in PBS AT pH 7.4 was determined after incubation at 25 degree C; assay type: physicochemical

SMILES: CCNCC1=C(C(F)(F)F)O[C@@H]2O[C@]3(C)CCC4[C@H](C)CC[C@@H]1[C@]42OO3 (stereo partly drawn)
- ED50 [1]: < 10 mg/kg
- ED50 [2]: < 10 mg/kg
- ED90 [3]: < 10 mg/kg
- ED90 [4]: < 10 mg/kg
- Reduction [5]: 96%
- Reduction [6]: 98.1%
- Parasitemia [7]: 66%
- Parasitemia [8]: 5%
- IC50 [9]: 13.4 nM

SMILES: C[C@@H]1CC[C@H]2C(CNCCN)=C(C(F)(F)F)O[C@@H]3O[C@]4(C)CCC1[C@]32OO4 (stereo partly drawn)
- Parasitemia [10]: 25%
- Parasitemia [11]: 0%
- IC50 [12]: 1.2 nM

SMILES: C[C@@H]1CC[C@H]2C(CC(C(=O)O)C(=O)O)=C(C(F)(F)F)O[C@@H]3O[C@]4(C)CC[C@@H]1[C@]32OO4
- IC50 [9]: > 1000 nM

SMILES: C[C@@H]1CC[C@H]2C(COCC(O)CO)=C(C(F)(F)F)O[C@@H]3OC4(C)CCC1[C@]32OO4 (single isomer, unassigned)
- IC50 [12]: 3.7 nM

SMILES: C[C@@H]1CC[C@H]2C(CO)=C(C(F)(F)F)O[C@@H]3OC4(C)CCC1[C@]32OO4 (single isomer, unassigned)
- Parasitemia [11]: 40%
- IC50 [12]: 7.5 nM

SMILES: C[C@@H]1CC[C@H]2C(CN3CCOCC3)=C(C(F)(F)F)O[C@@H]3OC4(C)CCC1[C@]32OO4 (single isomer, unassigned)
- ED50 [1]: < 10 mg/kg
- ED50 [13]: < 10 mg/kg
- ED90 [3]: < 10 mg/kg
- ED90 [4]: < 10 mg/kg
- Reduction [5]: 93.3%
- Reduction [6]: 98.1%
- Parasitemia [14]: 45%
- Parasitemia [11]: 18%
- IC50 [12]: 3.1 nM

SMILES: COC(=O)C(C(=O)OC)C1=C(C(F)(F)F)O[C@@H]2OC3(C)CCC4[C@H](C)CC[C@@H]1[C@]42OO3 (single isomer, unassigned)
- IC50 [9]: > 1000 nM

SMILES: CC1=C(C(F)(F)F)O[C@@H]2OC3(C)CC[C@H]4[C@H](C)CC[C@@H]1[C@@]24OO3 (single isomer, unassigned)
- Parasitemia [7]: 34%
- Parasitemia [11]: 0%
- IC50 [12]: 6 nM

SMILES: C[C@@H]1CC[C@H]2C(CN3CCN(CCO)CC3)=C(C(F)(F)F)O[C@@H]3OC4(C)CC[C@@H]1[C@]32OO4 (single isomer, unassigned)
- clearance [15]: 149 mL/min/kg
- Vd [16]: 11.8 L/kg
- logD [17]: 3.46
- bioavailability [18]: 34.6%
- logP [19]: 3.52
- pKa [20]: 6.59
- solubility [21]: > 3000 µg/mL
- solubility [22]: 676 µg/mL (≈ 1460 µM)
- solubility [23]: 234 µg/mL (≈ 507 µM)
- ED50 [1]: < 10 mg/kg
- ED50 [2]: < 10 mg/kg
- ED90 [3]: < 10 mg/kg
- ED90 [4]: < 10 mg/kg
- Reduction [5]: 100%
- Reduction [6]: 100%
- Parasitemia [7]: 37%
- Parasitemia [8]: 0.5%
- IC50 [9]: 15.2 nM

SMILES: CCOCC1=C(C(F)(F)F)O[C@@H]2OC3(C)CC[C@H]4[C@H](C)CC[C@@H]1[C@@]24OO3 (single isomer, unassigned)
- ED50 [2]: < 10 mg/kg
- ED90 [4]: < 10 mg/kg
- Reduction [5]: 15.6%
- Reduction [6]: 100%
- Parasitemia [7]: 30%
- Parasitemia [11]: 0.4%
- IC50 [9]: 25 nM

SMILES: C[C@@H]1CC[C@H]2C(COCCO)=C(C(F)(F)F)O[C@@H]3OC4(C)CC[C@@H]1[C@]32OO4 (single isomer, unassigned)
- Parasitemia [11]: 2%
- IC50 [12]: 2.4 nM

SMILES: CC(=O)OCC1=C(C(F)(F)F)O[C@@H]2OC3(C)CC[C@H]4[C@H](C)CC[C@@H]1[C@@]24OO3 (single isomer, unassigned)
- IC50 [12]: 1.7 nM

SMILES: C=CCOCC1=C(C(F)(F)F)O[C@@H]2OC3(C)CC[C@H]4[C@H](C)CC[C@@H]1[C@@]24OO3 (single isomer, unassigned)
- IC50 [12]: 6 nM

SMILES: COCCOCC1=C(C(F)(F)F)O[C@@H]2OC3(C)CC[C@H]4[C@H](C)CC[C@@H]1[C@@]24OO3 (single isomer, unassigned)
- Parasitemia [11]: 6%
- IC50 [12]: 2.7 nM

SMILES: C[C@@H]1CC[C@H]2C(COCc3ccccc3)=C(C(F)(F)F)O[C@@H]3OC4(C)CC[C@@H]1[C@]32OO4 (single isomer, unassigned)
- IC50 [9]: 20 nM

SMILES: Cc1ccc(S(=O)(=O)NCC2=C(C(F)(F)F)O[C@@H]3OC4(C)CC[C@H]5[C@H](C)CC[C@@H]2[C@@]35OO4)cc1 (single isomer, unassigned)
- IC50 [12]: 19.1 nM

SMILES: C[C@@H]1CC[C@H]2C(CNS(C)(=O)=O)=C(C(F)(F)F)O[C@@H]3OC4(C)CC[C@@H]1[C@]32OO4 (single isomer, unassigned)
- IC50 [12]: 20 nM

SMILES: C[C@@H]1CC[C@H]2C(CN)=C(C(F)(F)F)O[C@@H]3OC4(C)CC[C@@H]1[C@]32OO4 (single isomer, unassigned)
- Parasitemia [11]: 0.7%
- IC50 [12]: 4.4 nM

SMILES: CNCC1=C(C(F)(F)F)O[C@@H]2OC3(C)CC[C@H]4[C@H](C)CC[C@@H]1[C@@]24OO3 (single isomer, unassigned)
- IC50 [12]: 9.2 nM

SMILES: C[C@@H]1CC[C@H]2C(CN=[N+]=[N-])=C(C(F)(F)F)O[C@@H]3OC4(C)CC[C@@H]1[C@]32OO4 (single isomer, unassigned)
- IC50 [12]: 10 nM

SMILES: CC1=CO[C@@H]2OC3(C)CC[C@H]4[C@H](C)CC[C@@H]1[C@@]24OO3 (single isomer, unassigned) [ANHYDRODIHYDROARTEMISININ]
- Parasitemia [11]: 18%
- IC50 [12]: 20 nM

SMILES: CO[C@H]1O[C@@H]2O[C@@]3(C)CC[C@H]4[C@H](C)CC[C@@H]([C@H]1C)[C@@]24OO3 [ARTEMETHER]
- clearance [15]: 114 mL/min/kg
- Vd [16]: 8.4 L/kg
- bioavailability [18]: 1.4%
- solubility [21]: 4700 µg/mL (≈ 15800 µM)
- solubility [22]: 256 µg/mL (≈ 858 µM)
- solubility [23]: 63.4 µg/mL (≈ 212 µM)
- Parasitemia [7]: 32%
- Parasitemia [11]: 0%
- IC50 [12]: 3.5 nM

SMILES: C[C@H]1[C@H](OC(=O)CCC(=O)O)O[C@@H]2O[C@@]3(C)CC[C@H]4[C@H](C)CC[C@@H]1[C@@]24OO3 [ARTESUNATE]
- ED50 [1]: 5.4 mg/kg
- ED50 [2]: 2.8 mg/kg
- ED90 [3]: 15.3 mg/kg
- ED90 [4]: 10.5 mg/kg
- Reduction [6]: 90%

Source: ChEMBL document CHEMBL1149097, “Orally active antimalarials: hydrolytically stable derivatives of 10-trifluoromethyl anhydrodihydroartemisinin” (J Med Chem, 2004)
